In ChEMBL document CHEMBL1240521, “Design and synthesis of biphenyl derivatives as mushroom tyrosinase inhibitors” (Bioorg Med Chem, 2010):
pIC50, pKi: −log10 of the molar value.

Molecular target: T1, Tyrosinase (Agaricus bisporus, UniProt O42713)
T1 sequence (O42713 whole entry): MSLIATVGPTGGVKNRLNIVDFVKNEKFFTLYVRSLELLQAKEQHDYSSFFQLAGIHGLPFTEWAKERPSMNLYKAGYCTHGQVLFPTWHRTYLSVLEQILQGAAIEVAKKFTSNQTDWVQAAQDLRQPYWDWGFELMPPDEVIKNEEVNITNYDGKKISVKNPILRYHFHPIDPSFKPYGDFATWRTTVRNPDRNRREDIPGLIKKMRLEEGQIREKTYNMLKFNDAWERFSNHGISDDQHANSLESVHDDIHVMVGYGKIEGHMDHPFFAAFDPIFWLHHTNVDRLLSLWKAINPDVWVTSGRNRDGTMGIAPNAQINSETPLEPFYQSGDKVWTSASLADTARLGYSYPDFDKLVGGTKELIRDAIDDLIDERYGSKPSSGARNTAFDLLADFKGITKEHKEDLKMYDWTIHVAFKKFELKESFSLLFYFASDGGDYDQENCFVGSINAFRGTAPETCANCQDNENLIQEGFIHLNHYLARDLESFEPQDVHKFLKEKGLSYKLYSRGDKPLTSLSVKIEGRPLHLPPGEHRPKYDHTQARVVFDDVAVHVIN
Experiment: Competitive inhibition of mushroom tyrosinase after 30 mins by Lineweaver-Burke double reciprocal plot analysis
Method in brief: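 Inhibition type and Ki were determined with respect to L-tyrosine as substrate, using mushroom tyrosinase with dopachrome read-out at 492 nm. Incubation was 30 min at 37 °C in 25 mM PBS, pH 6.8.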

| pKi | SMILES |
| --- | --- |
| 4.42 | COc1cc(-c2ccc(C(=O)O)cc2)cc(OC)c1O |
| 4.82 | COc1cc(-c2ccc(C(=O)O)c(O)c2)cc(OC)c1O |
| 4.22 | COc1cc(-c2ccc(C(=O)NCc3ccccc3)c(O)c2)cc(OC)c1O |
| 4.51 | CCCCNC(=O)c1ccc(-c2cc(OC)c(O)c(OC)c2)cc1 |

Molecular target: T1, Tyrosinase
Experiment: Inhibition of mushroom tyrosinase after 30 mins

| SMILES | pIC50 |
| --- | --- |
| COc1cc(-c2ccc(C)c(O)c2)cc(OC)c1OC | < 2.70 |
| COc1cc(-c2cc(F)cc(F)c2)cc(OC)c1OC | < 2.70 |
| COc1cc(-c2ccc(F)cc2F)cc(OC)c1OC | < 2.70 |
| COc1cc(-c2ccc(F)c(F)c2)cc(OC)c1OC | < 2.70 |
| COc1cc(-c2cccc(O)c2)cc(OC)c1OC | < 2.70 |
| COc1cc(-c2ccccc2C)cc(OC)c1OC | < 2.70 |
| COc1cc(-c2ccccc2C)cc(OC)c1O | 3.77 |
| COc1cc(-c2ccc(C=O)c(OCc3ccccc3)c2)cc(OC)c1OC | < 2.70 |
| COc1cc(-c2ccc(C=O)c(O)c2)cc(OC)c1OC | < 2.70 |
| COc1cc(-c2ccc(C(=O)O)c(OCc3ccccc3)c2)cc(OC)c1OC | < 2.70 |
| COc1cc(-c2ccc(C(=O)O)c(O)c2)cc(OC)c1OC | < 2.70 |
| CCOC(=O)c1ccc(-c2cc(OC)c(OC)c(OC)c2)cc1O | < 2.70 |
| COc1cc(-c2ccc(C(=O)NCc3ccccc3)c(OCc3ccccc3)c2)cc(OC)c1OC | < 2.70 |
| COc1cccc(-c2cc(OC)c(OC)c(OC)c2)c1F | < 2.70 |
| COc1ccc(C(C)=O)cc1-c1cc(OC)c(OC)c(OC)c1 | < 2.70 |
| COc1ccc(C(C)O)cc1-c1cc(OC)c(OC)c(OC)c1 (configuration not stated) | < 2.70 |
| COc1cc(-c2cccc(OCc3ccccc3)c2)cc(OC)c1OC | 3.26 |
| COc1cc(-c2ccc(C(=O)O)cc2)cc(OC)c1OC | < 2.70 |
| CCCCNC(=O)c1ccc(-c2cc(OC)c(OC)c(OC)c2)cc1 | < 2.70 |
| COc1cc(-c2ccc(C(=O)NCc3ccccc3)cc2)cc(OC)c1OC | < 2.70 |
| COc1cc(-c2ccc(O)c(OCc3ccccc3)c2)cc(OC)c1OC | 3.77 |
| COc1ccc(C(C)O)cc1-c1cc(OC)c(O)c(OC)c1 (configuration not stated) | 3.72 |
| COc1cc(-c2ccc(O[C@@H]3O[C@H](CO)[C@@H](O)[C@H](O)[C@H]3O)c(O)c2)cc(OC)c1O [FORTUNEANOSIDE E] | 3.85 |

Second part, the compound after the results:

| pIC50 | SMILES |
| --- | --- |
| 4.22 | COc1cc(-c2ccc(C=O)c(O)c2)cc(OC)c1O |
| 4.05 | COc1cc(-c2ccc(C)c(O)c2)cc(OC)c1O |
| 4.10 | COc1cc(-c2cc(F)cc(F)c2)cc(OC)c1O |
| 4.22 | COc1cc(-c2ccc(F)cc2F)cc(OC)c1O |
| 4.15 | COc1cc(-c2ccc(F)c(F)c2)cc(OC)c1O |
| 4.22 | COc1cc(-c2cccc(OC)c2F)cc(OC)c1O |
| 4.10 | COc1cc(-c2cccc(O)c2F)cc(OC)c1O |
| 4.05 | COc1cc(-c2cccc(O)c2)cc(OC)c1O |
| 4.30 | COc1cc(-c2ccc(C(=O)O)cc2)cc(OC)c1O |
| 4.70 | COc1cc(-c2ccc(C(=O)O)c(O)c2)cc(OC)c1O |
| 4.30 | CCOC(=O)c1ccc(-c2cc(OC)c(O)c(OC)c2)cc1O |
| 4.52 | COc1cc(-c2ccc(C(=O)NCc3ccccc3)c(O)c2)cc(OC)c1O |
| 3.85 | COc1ccc(C(C)=O)cc1-c1cc(OC)c(O)c(OC)c1 |
| 4.15 | CCCCNC(=O)c1ccc(-c2cc(OC)c(O)c(OC)c2)cc1 |
| 3.92 | COc1cc(-c2ccc(C(=O)NCc3ccccc3)cc2)cc(OC)c1O |
